Cav32 inh = Cav3.2 calcium influx blockers – cell-based, Fluo-4 calcium fluorescence, FDSS, MLSMR library, primary screen. Cav3.2-expressing cells; hits give low values. B-score at 10 µM. actives 4% (n = 100,000). AID 449739, 2010;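 active = single-dose well whose peak fluorescence ratio is a statistical outlier from its plate by either plate-standardised score or position-corrected B-score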
Rev-RRE block = HIV-1 Rev-RRE binding inhibitors, primary screen, biochemical, FRET, protein-RNA interaction | P05866 | Rev peptide-RRE RNA binding | inhibition, % at 8 µM | actives 0.79% (n = 97,000) | AID 704, 2007;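 active = inhibition above the screen-wide mean plus 3 SD, cut at about 35% in these data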;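 also: 0% = median DMSO wells and 100% = median Neomycin B control wells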
Target sequence (P05866 whole entry, looked up): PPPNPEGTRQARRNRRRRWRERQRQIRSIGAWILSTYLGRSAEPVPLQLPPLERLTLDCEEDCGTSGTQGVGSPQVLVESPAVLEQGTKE
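Material: labelled RRE RNA duplex and labelled Rev peptide / Buffer or medium: HEPES pH 7.5 salt buffer with EDTA / Compound dosing: single point, 8 µM final nominal compound concentration / Benchmarks: DMSO low control, neomycin B high control / Timing: 5 min preincubation and 15 min binding, 25 °C / Technique: FRET fluorescence readout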
CYP2C9 act = human CYP2C9 activators, primary screen, biochemical, luminescence | recombinant CYP2C9, luciferin-H conversion; hits give high values; factor 1 = untreated enzyme, 0 = blocked | activation factor at 5 µM | actives 1.4% (n = 96,000) | AID 1024, 2008;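 active = activation factor of 2 or more for CYP2C9 at a 5 µM dose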;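 also: 0 = sulfaphenazole-blocked wells and 1 = vehicle-only wells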
CYP2C19 inhib = blockers of cytochrome P450 2C19 activity – biochemical, luminescence, ADME assay, primary screen | P33261 | CYP2C19 Supersomes, luciferin-H EGE luminescence, 30 min | inhibition, % at 5 µM | actives 21% (n = 96,000);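 active = CYP2C19 inhibition above a set limit at 5 µM in the primary screen, cut at about 50% in these data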;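 also: plate controls were negative control wells for no effect and 2.5 mM tranylcypromine positive control for full effect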
Target sequence (P33261 whole entry, looked up): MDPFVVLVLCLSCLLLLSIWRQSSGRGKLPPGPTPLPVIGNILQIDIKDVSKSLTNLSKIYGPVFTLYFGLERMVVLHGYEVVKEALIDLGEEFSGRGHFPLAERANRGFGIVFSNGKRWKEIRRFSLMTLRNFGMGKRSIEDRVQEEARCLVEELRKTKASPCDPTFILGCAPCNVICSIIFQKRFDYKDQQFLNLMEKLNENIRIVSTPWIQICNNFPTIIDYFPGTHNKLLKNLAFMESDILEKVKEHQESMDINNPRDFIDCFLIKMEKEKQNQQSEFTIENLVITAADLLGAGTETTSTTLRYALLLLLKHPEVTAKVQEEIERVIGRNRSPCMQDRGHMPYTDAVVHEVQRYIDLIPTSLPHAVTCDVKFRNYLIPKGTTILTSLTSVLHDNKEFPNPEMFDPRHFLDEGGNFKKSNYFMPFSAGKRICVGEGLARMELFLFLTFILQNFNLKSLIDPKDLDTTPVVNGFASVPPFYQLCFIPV
CYP2C9 inhib = blockers of cytochrome P450 2C9 activity – biochemical, luminescence, ADME assay, primary screen | inhibition, % at 5 µM | actives 20% (n = 96,000) | P11712 | AID 777, 2007 | CYP2C9 Supersomes, luciferin-H conversion;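 active = blocking of liver enzyme CYP2C9 beyond about 50% at 5 µM, limit read from the data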
CYP2C19 act = human CYP2C19 activators, primary screen, biochemical, luminescence; Cytochrome P450 2C19 (Homo sapiens), P33261; recombinant CYP2C19, luciferin-H EGE luminescence; hits give high values; 0 = fully inhibited enzyme, 1 = untreated enzyme; activation factor at 5 µM; 96,000 tested, under 10 active; AID 1025, 2008;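 active = activation factor of at least 2 at 5 µM in the primary screen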;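 also: 0 = wells with 2.5 mM tranylcypromine and 1 = vehicle-only wells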
* marks the source's active call; other numbers are inactive results; . = not tested or not shown. Rows were chosen to be rich in hits. Some 27% of all compounds tested hit in one or more screens of this group.

SMILES | Cav32 inh | Rev-RRE block | CYP2C9 act | CYP2C19 inhib | CYP2C9 inhib | CYP2C19 act
CCN(CC)c1ccc(N=Cc2c(O)n(-c3cc(OC)ccc3OC)c(=O)[nH]c2=O)cc1 | -3.3 | 64* | . | . | . | .
CCS(=O)(=O)N1CCCC(C(=O)N2CCC3(CC2)OCCO3)C1 (stereo not drawn) | 0.72 | 7 | 0.9 | 58* | 15 | 0.4
CNC(C(=O)c1ccccc1)C(OC(C)C)c1ccc(Cl)cc1 (stereo not drawn) | -0.19 | 8 | 0.6 | 63* | 37 | 0.4
O=C(c1cccs1)c1cn(Cc2ccccc2Cl)c2ccccc12 | -6.2* | 17 | 0.4 | 13 | 62* | 0.9
CCCCn1c(O)c(C(C)=NC(Cc2c[nH]c3ccccc23)C(=O)OC)c(=O)[nH]c1=O (stereo not drawn) | -4.3* | 2 | 0 | 95* | 97* | 0
O=C(Nc1ccc(Cl)cc1C(=O)c1ccccc1)c1ccccc1 | . | 16 | 1 | 2 | 4 | 1
COc1cc(/C=C2\C(=O)NC(=O)N(c3ccccc3)C2=O)cc(OC)c1O | 0.42 | 59* | 1.3 | -8 | -32 | 1.1
CCCCCCn1c(O)c(C(C)=NC)c(=O)[nH]c1=O | -0.79 | 2 | 0.4 | 83* | 61* | 0.2
CCOC(=O)C(O)(c1ccc(NC(=O)NC2CCCCC2)cc1)C(F)(F)F (stereo not drawn) | -1.9 | 13 | 0.4 | 80* | 59* | 0.2
CC(C)c1cccc(C(C)C)c1OCCn1ccnc1 | -1.4 | 6 | 0.2 | 99* | 78* | 0
O=C(C1CC(c2ccc(Cl)c(Cl)c2)=NO1)N1CCC2(CC1)OCCO2 (stereo not drawn) | 0.47 | 14 | 1.8 | 96* | -84 | 0
O=C(Cc1ccccc1)OCCN1CCCCC1 | 0.3 | 3 | 1 | 14 | 2 | 0.9
CCOC(=O)C(O)(c1ccc(N(C)C(=O)COc2ccccc2)cc1)C(F)(F)F (stereo not drawn) | 0.43 | -2 | . | . | . | .
COC(=O)C1=C(c2cc3ccccc3o2)C[C@@H]2CC[C@H]1N2C(=O)NCCCOC(C)C | 0.29 | . | . | . | . | .
OC(c1ccccc1)(c1ccccc1)C1CCCN1 (stereo not drawn) | 0.23 | 4 | . | . | . | .
COc1ccc(-n2c(=O)[nH]c3ccccc3c2=O)cc1 | -0.073 | 4 | 1 | -4 | -3 | 1
NC(=O)CSP(=O)(c1ccccc1)c1ccccc1 | 0.45 | 5 | 0.9 | 4 | 8 | 1
CCc1sc(C(=O)N2CCC3(CC2)OCCO3)cc1Br | -0.14 | . | 1.7 | 96* | -65 | 0
CCN1CC2(COC(=O)c3ccccc3N)CCC(OC)C34C5CC6C(OC)CC(O)(C5C6OC)C(O)(C(OC)C23)C14 (stereo not drawn) | -0.13 | 4 | 0.9 | 40 | 12 | 0.6
Cc1ccc(N2C(=O)NC(=O)/C(=C/c3ccc(OC(=O)c4cccs4)cc3)C2=O)cc1 | -0.045 | 16 | 1 | 54* | -2 | 0.5
COC(=O)C1=C(c2ccc(S(C)(=O)=O)cc2)C[C@@H]2CC[C@H]1N2C(=O)NCc1ccccc1 | 0.55 | . | . | . | . | .
Cc1sc2nc(COC(=O)Cc3ccccc3)[nH]c(=O)c2c1C | -0.7 | 17 | 0.4 | 40 | 60* | 0.6
COC(=O)C1=CO[C@@H](C)[C@H]2CN3CC[C@]4(C(=O)Nc5ccccc54)[C@@H]3C[C@H]12 | 0.72 | . | . | . | . | .
COc1cccc(C2=NOC(C(=O)N3CCC4(CC3)OCCO4)C2)c1 (stereo not drawn) | 0.48 | 2 | 1 | 67* | -2 | 0.3
CC(=O)Nc1ccccc1C(=O)OCc1ccc(C(=O)c2ccccc2)cc1 | -1.5 | 10 | 0.3 | 38 | 72* | 0.6
SMILES | Cav32 inh | Rev-RRE block | CYP2C9 act | CYP2C19 inhib | CYP2C9 inhib | CYP2C19 act
O=C(C1CCCO1)N1CCC2(CC1)OCCO2 (stereo not drawn) | 0.64 | 3 | 1 | 1 | 1 | 1
CC(C)CCC1(CN2CCCC2=O)C(=O)NC(=O)NC1=O | -0.56 | 2 | . | . | . | .
Clc1ccc(COC(Cn2ccnc2)c2ccc(Cl)cc2Cl)cc1 (stereo not drawn) | -3.5 | . | . | . | . | .
N#Cc1ccccc1Cn1cc(C(=O)c2cccs2)c2ccccc21 | -0.55 | 8 | 0.1 | 54* | 89* | 0.5
CCOC(=O)c1ccccc1NC(=O)c1c(O)[nH]c(=O)[nH]c1=O | -0.15 | . | . | . | . | .
COc1ccc(-c2cc(C(F)(F)F)n3nc(C(=O)N4CCC5(CC4)OCCO5)cc3n2)cc1OC | -2.4 | -3 | 0.9 | 13 | 11 | 0.9
Cc1ccc(OCC(=O)N2CCN(C)CC2)c(Br)c1 | . | 2 | 1.1 | 10 | -13 | 0.9
COc1ccc(P2(=O)Nc3ccccc3N2)cc1 | -2.1* | 61* | 1 | 4 | -3 | 1
CSc1ccc(CNC2CN3CCC2CC3)cc1 (stereo not drawn) | 0.52 | 7 | 1 | 0 | -2 | 1
COc1cccc(-n2nc(C(=O)N3CCC4(CC3)OCCO4)c3ccccc3c2=O)c1 | . | . | 0.6 | 13 | 36 | 0.9
Cc1cc(/C=C2/C(=O)NC(=O)N(c3ccccc3)C2=O)c(C)n1-c1ccc(F)cc1 | 0.09 | 26 | . | . | . | .
O=C(c1cc2c(s1)CCCCCC2)N1CCC2(CC1)OCCO2 | -1.1 | 4 | 0.3 | 97* | 73* | 0
CC(C)C[C@H](NC(=O)[C@@H]1CCCN1C(=O)[C@@H](N)Cc1ccc(O)cc1)C(=O)NCC(N)=O | 1.7 | . | . | . | . | .
O=c1cc(C2CCNCC2)[nH][nH]1 | -0.36 | 3 | 1.3 | -25 | -29 | 1.2
C[C@@H]1C(=O)O[C@@H]2[C@H](O)C34[C@@H]5OC(=O)C3(O[C@H]3OC(=O)[C@H](O)C34[C@H](C(C)(C)C)[C@H]5O)[C@@]12O (stereo partly drawn) | 0.37 | . | . | . | . | .
CC1=NOC2(C)Nc3ncnn3C(c3ccccc3)C12 (stereo not drawn) | -0.035 | 10 | 1.1 | 5 | -8 | 0.9
CCCN(CC#CCO)CCC | 0.37 | 5 | . | . | . | .
O=C(C1CC(c2ccc(F)cc2)=NO1)N1CCC2(CC1)OCCO2 (stereo not drawn) | 0.9 | 4 | 1.1 | 94* | -8 | 0.1
CCCCn1c(O)c(C(C)=NCCN2CCCCC2)c(=O)[nH]c1=O | 0.69 | 8 | 1 | 3 | 4 | 1
CC(C)NC(=O)Cn1cc(C(=O)c2ccccc2F)c2ccccc21 | -3.6 | 3 | 0.7 | 50* | 25 | 0.5
C(=NC12CN3CN(CN(C3)C1)C2)c1cccnc1 | -0.024 | 5 | . | . | . | .
COc1cccc2c1O[C@H]1C(=O)CC[C@H]3CN(C)CCC231 (stereo partly drawn) | 0.36 | . | . | . | . | .
